Measurements published in ChEMBL document CHEMBL4000211, “Discovery of novel polycyclic spiro-fused carbocyclicoxindole-based anticancer agents” (Eur J Med Chem, 2017).

How the values were obtained:
Assay type in all cases: functional
[1] = test system: HCT-116; test: Induction of apoptosis in human HCT116 cells assessed as late apoptotic cells at 12.5 uM after 48 hrs by annexin V-FITC/propidium iodide staining-based flow cytometric method (reference value: 1.06%)
[2] = test system: HCT-116; test: Induction of apoptosis in human HCT116 cells assessed as viable cells at 7.5 uM after 48 hrs by annexin V-FITC/propidium iodide staining-based flow cytometric method (reference value: 95.05%); settings: HCT-116, 48 h, read-out: Activity
Procedure, shortened: (§1)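 HCT116 cells seeded at 1×10⁶ cells/mL in 6-well plates for 24 h, then exposed to 0, 7.5, 10 or 12.5 μM for a further 24 h or 48 h. Cells washed twice in PBS, then stained with Annexin V-FITC plus PI (100 μg/mL stock) in binding buffer (10 mM HEPES, pH 7.4, 2.5 mM CaCl₂) for 30 min at room temperature in the dark. Early and late apoptotic fractions gated by flow cytometry.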

[3] = test system: HCT-116; test: Cell cycle arrest in human HCT116 cells assessed as accumulation at G2 phase at 10 uM after 48 hrs by propidium iodide staining-based flow cytometric method (reference value: 31.27%)
[4] = test system: HCT-116; test: Cell cycle arrest in human HCT116 cells assessed as accumulation at S phase at 7.5 uM after 48 hrs by propidium iodide staining-based flow cytometric method (reference value: 34.83%)
[5] = test system: HCT-116; test: Induction of apoptosis in human HCT116 cells assessed as necrotic cells at 10 uM after 24 hrs by annexin V-FITC/propidium iodide staining-based flow cytometric method (reference value: 1.85%)
[6] = test system: HCT-116; test: Induction of apoptosis in human HCT116 cells assessed as viable cells at 12.5 uM after 48 hrs by annexin V-FITC/propidium iodide staining-based flow cytometric method (reference value: 95.05%); settings: HCT-116, 48 h, read-out: Activity; procedure, shortened: as §1
[7] = test system: HCT-116; test: Cell cycle arrest in human HCT116 cells assessed as accumulation at sub G1 phase at 7.5 uM after 48 hrs by propidium iodide staining-based flow cytometric method (reference value: 0.86%)
[8] = test system: HCT-116; test: Cell cycle arrest in human HCT116 cells assessed as accumulation at sub G1 phase at 7.5 uM after 24 hrs by propidium iodide staining-based flow cytometric method (reference value: 1.73%)

For `C[C@@H]1Oc2ccc3ccccc3c2[C@@H]2[C@@H]1C=C(C=O)[C@@H](C)[C@]21C(=O)Nc2ccccc21`, the Activity [1] was 18.89%, the viability at 7.5 µM [2] was 91.7% and the Activity [3] was 18.42%. It also gave an Activity [4] of 23.94%, an Activity [5] of 2.46% and a viability at 12.5 µM [6] of 28.6%. The Activity [7] was 4.19% and the Activity [8] was 3.18%.
